Results on 24 compounds are retold here after ChEMBL document CHEMBL1212925, “Replacement of imidazolyl by pyridyl in biphenylmethylenes results in selective CYP17 and dual CYP17/CYP11B1 inhibitors for the treatment of prostate cancer” (J Med Chem, 2010).

In general, IC50 refers to the concentration that inhibits the measured activity by half.

Test [1] deals with T1, Steroid 17-alpha-hydroxylase/17,20 lyase (Homo sapiens, UniProt P05093).
T1 sequence (P05093 whole entry): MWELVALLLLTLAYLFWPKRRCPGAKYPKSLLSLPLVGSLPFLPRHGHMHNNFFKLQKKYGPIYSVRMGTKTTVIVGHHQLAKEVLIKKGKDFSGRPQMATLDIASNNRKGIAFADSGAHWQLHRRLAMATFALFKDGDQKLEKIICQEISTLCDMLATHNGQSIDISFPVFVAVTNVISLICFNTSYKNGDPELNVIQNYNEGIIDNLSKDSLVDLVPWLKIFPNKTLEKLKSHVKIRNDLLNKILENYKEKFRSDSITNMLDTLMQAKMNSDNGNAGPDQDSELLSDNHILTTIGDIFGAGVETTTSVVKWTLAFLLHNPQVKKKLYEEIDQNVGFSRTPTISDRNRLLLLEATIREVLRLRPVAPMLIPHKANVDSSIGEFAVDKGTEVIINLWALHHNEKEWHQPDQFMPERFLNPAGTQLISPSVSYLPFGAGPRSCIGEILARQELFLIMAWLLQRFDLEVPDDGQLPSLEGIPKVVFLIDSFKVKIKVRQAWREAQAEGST
As to the kind of experiment: Inhibition of human CYP17 expressed in Escherichia coli. In short, it runs like this:
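Enzyme source: 50 000 sediment of homogenized E. coli co-expressing human CYP17 and NADPH-P450 reductase. Substrate and product separated by HPLC with UV detection.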

Test [2] addresses T2, Cytochrome P450 11B1, mitochondrial (Homo sapiens, UniProt P15538).
T2 sequence (P15538 whole entry): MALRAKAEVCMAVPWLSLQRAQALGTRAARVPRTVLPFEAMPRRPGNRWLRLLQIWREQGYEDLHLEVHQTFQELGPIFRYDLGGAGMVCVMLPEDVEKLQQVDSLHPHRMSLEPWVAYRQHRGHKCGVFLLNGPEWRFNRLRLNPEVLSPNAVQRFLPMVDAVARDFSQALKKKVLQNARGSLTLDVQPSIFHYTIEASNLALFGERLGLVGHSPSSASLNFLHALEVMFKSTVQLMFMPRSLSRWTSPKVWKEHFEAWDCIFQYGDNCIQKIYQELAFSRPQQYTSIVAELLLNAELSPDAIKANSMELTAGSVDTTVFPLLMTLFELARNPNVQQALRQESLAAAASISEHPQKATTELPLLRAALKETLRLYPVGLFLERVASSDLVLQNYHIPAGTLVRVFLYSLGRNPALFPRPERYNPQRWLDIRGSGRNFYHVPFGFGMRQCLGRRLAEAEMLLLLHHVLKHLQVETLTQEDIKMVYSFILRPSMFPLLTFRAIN
As to the kind of experiment: Inhibition of human CYP11B1 expressed in hamster fibroblast. A digest of the protocol: (§1)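 V79 MZh hamster fibroblasts expressing human CYP11B1 or CYP11B2 incubated with [14C]11-deoxycorticosterone substrate at 100 nM and inhibitor at varied concentrations. Product formation monitored by HPTLC with phosphoimager. IC50 from mean of at least three tests; SD within 5%.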

Test [3] has as its target T3, Cytochrome P450 11B2, mitochondrial (Homo sapiens, UniProt P19099).
T3 sequence (P19099 whole entry): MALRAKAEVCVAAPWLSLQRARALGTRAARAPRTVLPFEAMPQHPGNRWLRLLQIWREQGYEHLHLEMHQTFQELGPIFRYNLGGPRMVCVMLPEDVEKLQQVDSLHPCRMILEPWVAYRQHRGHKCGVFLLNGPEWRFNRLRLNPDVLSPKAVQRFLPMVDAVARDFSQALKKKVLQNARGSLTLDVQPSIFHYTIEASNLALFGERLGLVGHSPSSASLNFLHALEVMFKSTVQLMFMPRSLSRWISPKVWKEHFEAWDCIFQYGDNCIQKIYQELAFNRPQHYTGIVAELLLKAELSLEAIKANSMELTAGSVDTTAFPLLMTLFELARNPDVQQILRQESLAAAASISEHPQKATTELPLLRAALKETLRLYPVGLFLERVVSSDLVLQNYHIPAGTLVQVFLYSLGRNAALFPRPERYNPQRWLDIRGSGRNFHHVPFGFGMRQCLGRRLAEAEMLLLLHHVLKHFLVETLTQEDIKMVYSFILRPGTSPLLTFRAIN
As to the kind of experiment: Inhibition of human CYP11B2 expressed in hamster fibroblast. In short, it runs like this: as §1

Test [4] addresses T4, Aromatase (Homo sapiens, UniProt P11511).
T4 sequence (P11511 whole entry): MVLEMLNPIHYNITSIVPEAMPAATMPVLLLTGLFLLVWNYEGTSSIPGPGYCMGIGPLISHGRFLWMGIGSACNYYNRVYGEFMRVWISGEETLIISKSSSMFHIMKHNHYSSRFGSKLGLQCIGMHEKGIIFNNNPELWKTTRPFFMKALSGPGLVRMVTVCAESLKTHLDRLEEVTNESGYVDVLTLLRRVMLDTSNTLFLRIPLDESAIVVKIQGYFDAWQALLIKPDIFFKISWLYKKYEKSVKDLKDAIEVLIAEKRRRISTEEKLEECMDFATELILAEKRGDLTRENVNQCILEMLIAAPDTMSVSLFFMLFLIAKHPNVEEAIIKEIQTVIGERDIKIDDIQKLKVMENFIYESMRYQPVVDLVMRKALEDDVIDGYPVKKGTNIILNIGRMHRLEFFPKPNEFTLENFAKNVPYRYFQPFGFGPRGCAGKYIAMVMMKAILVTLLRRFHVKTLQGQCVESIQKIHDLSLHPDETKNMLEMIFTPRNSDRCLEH
As to the kind of experiment: Inhibition of human placental CYP19. A digest of the protocol:
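Human placental microsomes with [1β-3H]androstenedione substrate at 500 nM, run in vitro. IC50 values are means of at least three tests; SD within 5%.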

Test [5] concerns the target Cytochrome P450 3A4 (Homo sapiens, UniProt P08684). As to the kind of experiment: Inhibition of recombinant CYP3A4 expressed in baculovirus-infected insect microsome. It is filed as ADME.

Cytochrome P450 3A4, sequence (P08684 whole entry): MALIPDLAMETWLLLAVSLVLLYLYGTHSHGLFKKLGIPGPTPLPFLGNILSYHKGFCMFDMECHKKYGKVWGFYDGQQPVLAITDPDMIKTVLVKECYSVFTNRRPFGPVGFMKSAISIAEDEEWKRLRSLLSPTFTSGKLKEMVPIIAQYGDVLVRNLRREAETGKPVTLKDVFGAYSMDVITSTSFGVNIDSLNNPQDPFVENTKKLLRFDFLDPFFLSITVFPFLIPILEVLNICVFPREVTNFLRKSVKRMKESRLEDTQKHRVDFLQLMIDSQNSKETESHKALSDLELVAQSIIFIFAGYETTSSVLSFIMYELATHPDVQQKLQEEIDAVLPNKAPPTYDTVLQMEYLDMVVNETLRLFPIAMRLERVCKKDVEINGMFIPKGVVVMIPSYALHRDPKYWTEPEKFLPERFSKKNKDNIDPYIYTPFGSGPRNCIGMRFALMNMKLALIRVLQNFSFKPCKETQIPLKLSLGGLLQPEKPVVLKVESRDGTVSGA

In test [1], `CC(C)(C)OC(=O)Nc1ccc(-c2ccc(Cc3ccncc3)cc2)cc1F` registered an IC50 of more than 10000 nM.
With `c1cc(Cc2ccc(-c3ccsc3)cc2)ccn1`, the IC50 was 647 nM in test [1], 415 nM in test [2] and 331 nM in test [3].
With `Oc1ccc(-c2ccc(Cc3ccncc3)cc2)cc1`, the IC50 in test [4] is 3070 nM; in test [1] it was 248 nM; in test [5], 3210 nM; in test [2] it was 251 nM; in test [3] it was 341 nM.
As for `Nc1ccc(-c2ccc(Cc3ccncc3)cc2)cc1N`, the IC50 in test [4] was more than 25000 nM; in test [2], 902 nM; in test [3] it was 367 nM.
`CC(=O)Nc1ccc(-c2ccc(Cc3ccncc3)cc2)cc1` gave a half-maximal inhibitory concentration (IC50) in test [1] of more than 5000 nM.
Take `CCC(c1ccncc1)c1ccc(-c2ccc(OC)cc2)cc1` (centres undefined): the midpoint of inhibition in test [1], the IC50, lay at 1610 nM.
The compound `Oc1ccc(-c2ccc(C(O)n3ccnc3)cc2)cc1` (centres undefined) returned an IC50 in test [1] of more than 5000 nM.
On to `Nc1ccc(-c2ccc(Cc3ccncc3)cc2)cc1`, for which the IC50 in test [4] was found to be 24500 nM; in test [1], 408 nM; in test [5] it was 2450 nM; in test [2] it was 522 nM; in test [3], 406 nM.
In test [1], `CCC(c1ccc(-c2ccc(OC)cc2)cc1)n1ccnc1` (centres undefined) had a half-inhibitory concentration (IC50) of more than 5000 nM.
`CCC(c1ccc(-c2ccc(OC)cc2)cc1)c1cccnc1` (centres undefined): the IC50 in test [1] is more than 5000 nM.
Take `c1csc(-c2ccc(Cc3ccncc3)cc2)c1`: the IC50 in test [1] came to 647 nM; in test [2], 422 nM; in test [3], 796 nM.
With `CC(=O)Nc1cccc(-c2ccc(Cc3ccncc3)cc2)c1`, the IC50 in test [1] is 876 nM; in test [2], 307 nM; in test [3] it was 567 nM.
In the case of `Fc1ccc(-c2ccc(Cc3ccncc3)cc2)cc1F`, the IC50 in test [1] was 598 nM; in test [2], 4740 nM; in test [3], 273 nM.
Consider `c1cc(Cc2ccc(-c3ccc4[nH]ccc4c3)cc2)ccn1`, for which the IC50 in test [1] was 760 nM; in test [2], 469 nM; in test [3], 231 nM.
In test [1], `COc1ccc(-c2ccc(Cc3ccncc3)cc2)cc1F` returned an IC50 of 3340 nM.
`Oc1ccc(-c2ccc(Cc3cccnc3)cc2)cc1`: in test [1], the IC50 was 4040 nM.
Same read-out and setting: as for `CC(C)(C)OC(=O)Nc1ccc(-c2ccc(Cc3ccncc3)cc2)cc1NC(=O)OC(C)(C)C`, the figure is more than 10000 nM.
Same read-out and setting: as for `COc1ccc2cc(-c3ccc(Cc4ccncc4)cc3)ccc2c1`, the figure is 2000 nM.
`NC(=O)c1ccc(-c2ccc(Cc3ccncc3)cc2)cc1` yielded an IC50 in test [1] of 1790 nM.
As for `Oc1ccc2cc(-c3ccc(Cc4ccncc4)cc3)ccc2c1`, the IC50 in test [1] is 438 nM; in test [5], 1140 nM; in test [2], 627 nM; in test [3] it was 1130 nM.
For the compound `COc1ccc(-c2ccc(Cc3ccncc3)cc2)cc1NC(=O)OC(C)(C)C`, the IC50 in test [1] is more than 10000 nM.
As to `Oc1ccc(-c2ccc(Cc3ccncc3)cc2)cc1F`, the results for the IC50 in test [4], in test [2] and in test [3] were 2690 nM, 850 nM and 210 nM, respectively.
Regarding `CC(C)(C(=O)c1cccnc1)c1cccnc1` [METYRAPONE], the IC50 in test [1] is more than 10000 nM.
Still for that read-out and setting: as for `CC(C)(C)OC(=O)Nc1ccc(-c2ccc(Cc3ccncc3)cc2)cc1`, the figure is 1370 nM.
